# This is one part of a sample in which hits are shown more often than they occur.
# Dynein cargo inh – blocks dynein driven cargo transport along microtubules. 3617.4 mouse cells, GR-EGFP nuclear translocation imaging; test concentration mostly 20 µM; stimulated with dexamethasone, 1 µM; active compounds read low. z-score, hits read low. hit rate 0.47% among 220,000. AID 1381;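 active means plate z-score of nuclear minus cytoplasmic receptor signal below a set negative limit, without overly bright fluorescence or cell loss, cut at about -3.5 in these data, passing the limit was not always enough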;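 further: z-score of nuclear minus cytoplasmic ring GR-EGFP intensity difference per well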
#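 Buffer or medium: tet-free, stripped-serum medium; Also added: dexamethasone, 1.0 µM final; Technique: high-content fluorescence imaging after fixation; Times: 48 h induction, 1 h compound, 30 min dex at 37 °C; Read-out: per-cell GR-EGFP intensity, nucleus versus surrounding cytoplasmic ring, well-averaged.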
# UPR CHOP act – apoptotic UPR (CHOP) activation. hit rate 0.34% among 330,000. CHO-CHOP luciferase reporter, luminescence; percent of tunicamycin response over DMSO baseline. activation, % at 10 µM. AID 449763;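 active means at 10 µM dose, activation of 40% or more, normalized to positive control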;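 further: 100% = tunicamycin at 10 µg/mL and 0% = DMSO alone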
#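 Assay system: CHO-CHOP cells, stable luciferase reporter of PERK-eIF2a-CHOP signalling / Buffer or medium: F12 plus 10% serum / Compound dosing: one dose, 10 µM in 0.5% DMSO / Times: 6 h compound treatment, 37 °C / Technique: luciferase luminescence / Read-out: % reporter activation, DMSO baseline versus tunicamycin full activation / Benchmarks: tunicamycin and DMSO controls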
# CHOP inh – inhibitors of CHOP induction in ER stress response; AID 2732; hit rate 3.8% among 220,000; CHO-K1 CHOP-promoter luciferase, tunicamycin-induced, 15-18 h; inhibition, % at 10 µM;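 active means compounds that reduced the stress-induced luciferase reporter signal by more than about 70% of percent inhibition, limit read from the data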;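 further: 0% = tunicamycin plus vehicle and 100% = wells without tunicamycin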
# XBP1 UPR activ – activators of adaptive arm of unfolded protein response (XBP1). CHO-XBP1 luciferase reporter, IRE1-XBP1 UPR activation, luminescence; percent of tunicamycin response, DMSO as zero. activation, % at 20 µM. hit rate 0.33% among 330,000;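 active means versus positive control, 20 µM dose yields 30% or more activation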;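 further: 100% = tunicamycin at 10 µg/mL and 0% = DMSO only wells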
#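 Material: IRE1-XBP1 luciferase reporter CHO line / Quantity: one thousand reporter cells per well / Buffer or medium: F12 with 10% serum / Compound: 20 µM single concentration, DMSO 1% / Times: 6 h treatment, 37 °C / Detection: Steady-Glo luciferase glow luminescence, 10 min after reagent addition / Benchmarks: tunicamycin high, DMSO low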
# B2AR ag – activates human beta-2 adrenergic receptor causing internalization | P07550 | response, % (test concentration not listed) | hit rate 0.43% among 340,000 | AID 504454 | Am2.2-beta2AR cells, FAP receptor internalization, flow cytometry;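 active means response above a set limit, near 3 SD of response in nonfluorescent compounds, cut at about 42% in these data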
# p-CIP stab down – lowers stability of the mouse p/CIP coactivator protein; hit rate 0.01% among 290,000; decrease of EGFP signal, % at 10 µM; F442A p/CIP-EGFP cells, EGFP fluorescence, 16 h; Q05BA5;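 active means EGFP signal decrease of at least 30% at 10 µM or well 3 SD below plate mean, unless failing retest; inactive means the rest, including hits failing retest or dose response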
# Numbers without * were called inactive; / = no result given.
SMILES,Dynein cargo inh,UPR CHOP act,CHOP inh,XBP1 UPR activ,B2AR ag,p-CIP stab down
Cc1ccnc(NC(=S)NC(=O)/C=C/c2ccc(Cl)cc2)c1,-0.57,1,-10,2,-6,-3
O=C(Cn1cc(C(F)(F)F)cc(Cl)c1=O)NCc1ccc(F)cc1,/,8,/,4,-5,8
O=C(CSc1ccc(Cl)cc1)N1CCN(c2ccc([N+](=O)[O-])cc2Cl)CC1,0.3,2,78*,-2,1,-6
CCC1Oc2ccccc2N(CC(=O)NCc2cccs2)C1=O (stereo unspecified),-0.23,-1,-9,-3,9,2
Clc1ccc(/C=N/Nc2ncnc3ccccc23)cc1Cl,-0.34,1,86*,7,-3,-1
CCS(=O)(=O)c1ccc2oc(Nc3ccc(C(C)(C)C)cc3)nc2c1,-0.17,1,72*,3,6,-4
O=C(Nc1cccc(Cl)c1)Nc1cc(S(=O)(=O)N2CCCCC2)ccc1Cl,-0.6,15,87*,16,5,-10
Cc1ccc(OCC(=O)NNC(=O)c2ccco2)c(C)c1,/,0,/,-2,1,3
Cc1nc(SC2CC(=O)N(c3cc(Cl)cc(Cl)c3)C2=O)nc2c1CCCC2 (stereo unspecified),-0.31,-1,95*,0,3,-3
CN1CCN(/N=C/c2ccc(N(C)c3ccccc3)cc2)CC1,1.2,4,-17,4,1,-1
Cc1nc(N2CCc3ccccc3C2)[nH]c(=O)c1Cc1ccccc1,-1.2,-1,78*,-2,-6,-12
CCOc1ccc(Oc2ccc(C(F)(F)F)cc2N)cc1,0.099,5,78*,-2,4,3
N=c1n(Cc2ccccc2)c2ccccc2n1Cc1ccccc1,1,-1,14,0,21,-11
Cc1ccc(C)c(NS(=O)(=O)c2ccc3c(c2)Cc2cc(S(=O)(=O)Nc4cc(C)ccc4C)ccc2-3)c1,-0.18,/,83*,/,1,-5
O=C(c1n[nH]c2ccccc12)N1CCN(S(=O)(=O)c2ccc(Cl)cc2)CC1,/,-1,/,-1,-31,/
CCOC(=O)c1c(NC(=O)C2=C(C)NC(=S)NC2c2ccc(F)cc2)sc(C)c1C (stereo unspecified),-1.2,0,59,1,0,-8
COc1ccc(S(=O)(=O)N(C)C[C@H]2Oc3ccc(NS(=O)(=O)c4cn(C)cn4)cc3C(=O)N([C@H](C)CO)C[C@@H]2C)cc1,/,0,/,0,-1,/
CCOC(=O)c1sc2nc3c(SCCC(=O)O)cc(C(=O)c4cc(OC)ccc4O)cn3c(=O)c2c1C,0.42,/,102*,/,-8,-107
COc1ccc(N2CCN(C(=O)CN(c3ccccc3)S(=O)(=O)c3ccc(OC)cc3)CC2)cc1,1.2,-1,18,-1,0,7
O=C(Nc1nccs1)c1cn(-c2ccccc2)nc1-c1ccccc1,1,4,71*,-3,10,6
CC(C)Oc1ccc(C(CC(=O)O)NC(=O)Cc2ccccc2)cc1 (stereo unspecified),/,1,/,1,-5,2
CC(=O)CSc1ncnc2scc(-c3ccc(F)cc3)c12,-0.094,1,14,14,0,15
COc1ccc(-c2csc(NC(=S)NC(=O)/C=C/c3ccco3)n2)cc1OC,-0.72,/,95*,/,-3,-16
CC(C)c1cc(C(=O)OCC(=O)NC(=O)NCc2ccco2)c(O)c(C(C)C)c1,-0.52,-1,102*,5,8,-9
Cc1c(NS(=O)(=O)c2cccs2)cccc1-c1nc2cccnc2s1,0.37,4,-8,1,0,1
CC(C)(C)S(=O)(=O)c1nc2ccccc2s1,0.93,-1,6,-1,2,0
CCOC(=O)COc1ccc(S(=O)(=O)NCc2ccncc2)cc1,0.15,4,58,-4,9,0
CCCN(CC(=O)Nc1ccccc1C)C(=O)CC(NC(=O)c1ccccc1)c1ccccc1 (stereo unspecified),/,-1,/,-4,-1,/
O=C(NC(=S)NNC(=O)c1ccc(Cl)cc1Cl)c1cccnc1,-0.3,-1,34,-3,5,5

# Bioassay records as filed in PubChem BioAssay.
